From ChEMBL document CHEMBL1147907, “Structure-based discovery of new small molecule inhibitors of low molecular weight protein tyrosine phosphatase” (Eur J Med Chem, 2007)
The source made the active and inactive calls. The rule behind the calls is not given here.

Target: T1, Low molecular weight phosphotyrosine protein phosphatase (Bos taurus) (UniProt P11064)
T1 sequence (whole entry): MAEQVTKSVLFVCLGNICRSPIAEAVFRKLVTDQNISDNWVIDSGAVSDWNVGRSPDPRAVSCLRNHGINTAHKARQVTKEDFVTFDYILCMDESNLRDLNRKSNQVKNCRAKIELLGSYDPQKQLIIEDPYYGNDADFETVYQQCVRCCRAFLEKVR
Assay: (§1) Inhibition of bovine low molecular weight PTP expressed in Escherichia coli […] cells
Outline: (§2)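 Enzyme held at 10 nM; p-nitrophenyl phosphate substrate at five final concentrations (0.4, 0.8, 1.2, 1.6, 2.0 mM) against four to five inhibitor concentrations; inhibitors kept as 100 mM DMSO stocks. Run at 37 °C in 40 mM sodium acetate pH 5.0, 150 mM NaCl, 1 mM TCEP. p-Nitrophenolate release read at 405 nm; competitive Ki derived.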

Q: How did the Activity turn out when CS(=O)(=O)N1CCN(C2=C(Cl)C(=O)c3ccccc3C2=O)CC1 was run?
A: inactive

Q: For Cc1cc[n+](CCCS(=O)(=O)O)c2ccccc12, which Activity is on record?
A: inactive

Q: O=C(O)C1CCN(S(=O)(=O)c2cccc3nsnc23)CC1 was tested. Which Activity did it give?
A: inactive

Q: With CS(=O)(=O)N1CCCC(C(=O)NCc2ccccc2Cl)C1 (centres undefined) as the molecule, how does the Activity read?
A: inactive

Q: Which Activity does the source give for O=C(O)C1CCC(CNCc2ccncc2)CC1 (centres undefined) here?
A: inactive

Q: With O=C(O)CC(O)c1nc2ccccc2[nH]1 (centres undefined) as the molecule, how does the Activity read?
A: inactive

Q: For CCCOc1ccc(N2C(=O)CC(N3CCC(C(=O)O)CC3)C2=O)cc1 (centres undefined), which Activity is on record?
A: inactive

Q: For Cc1ccc(N2C(=O)CC(N3CCC(C(=O)O)CC3)C2=O)cc1 (centres undefined), which Activity is on record?
A: inactive

Q: How did the Activity turn out when O=C(O)C1CC(=O)N(C2CCCCCC2)C1 (centres undefined) was run?
A: inactive

Q: How did the Activity turn out when O=C(O)c1ccc(C2(c3ccc(C(=O)O)cc3)OC(=O)c3ccccc32)cc1 was run?
A: inactive

Q: With Cc1cc(C(=S)N2CCOCC2)c(C)n1-c1ccc(C(=O)O)cc1 as the molecule, how does the Activity read?
A: inactive

Q: For Cc1ccc2nc(-c3cccnc3)cc(C(=O)Nc3ccc(CC(=O)O)cc3)c2c1, which Activity is on record?
A: inactive

Q: How did the Activity turn out when O=C(O)c1ccc2c(c1)c1c3n2CCNC3CCC1 (centres undefined) was run?
A: inactive

Q: For O=C(O)COc1ccc2c(c1)C(=O)CC1(CCCCC1)O2, which Activity is on record?
A: inactive

Q: O=[N+]([O-])c1ccc(C2=Nn3c(nnc3-c3ccccc3)SC2)cc1 was tested. Which Activity did it give?
A: inactive

Q: Which Activity does the source give for COc1ccc(CN2CCN(S(C)(=O)=O)CC2)cc1OC here?
A: inactive

Q: For O=C(O)c1ccc2c(c1)C1C=CCC1C(C(=O)O)N2 (centres undefined), which Activity is on record?
A: inactive

Q: For O=C(O)C1CSC(c2cc(Br)ccc2O)N1 (centres undefined), which Activity is on record?
A: inactive

Target: T2, Low molecular weight phosphotyrosine protein phosphatase (Bos taurus, UniProt P11064)
T2 sequence (P11064 whole entry): T1 sequence (whole entry)
Assay: as §1
Outline: as §2

Q: With O=C(O)c1ccc2[nH]c3c(c2c1)CCCC3 as the molecule, how does the Ki read?
A: > 1000 µM

Q: O=C(O)CCC(=O)N1N=C(c2ccccc2)CC1c1ccccc1F (centres undefined) was tested. Which Ki did it give?
A: > 1000 µM

Q: Which Ki does the source give for O=C(O)Cc1ccc2c(c1)[nH]c1ccc(Br)cc12 here?
A: 60 µM

Q: With CCn1c2c(c3cc(C(=O)O)ccc31)CCCC2=O as the molecule, how does the Ki read?
A: 610 µM

Q: Which Ki does the source give for O=C1N=C(Cc2cccn2-c2ccc(C(=O)O)cc2)C(=O)N1 here?
A: 11 µM

Q: With O=C(O)CCC(=O)N1CCc2cc(S(=O)(=O)NCc3cccs3)ccc21 as the molecule, how does the Ki read?
A: > 1000 µM

Q: With O=C(O)c1ccc2c(c1)C1C=CCC1C(c1cccc(Br)c1)N2 (centres undefined) as the molecule, how does the Ki read?
A: 9 µM

Q: With O=C(O)c1ccc2c(c1)C1C=CCC1C(c1cccnc1)N2 (centres undefined) as the molecule, how does the Ki read?
A: > 1000 µM

Q: How did the Ki turn out when CCn1c2ccc(CC(=O)O)cc2c2cc(CC(=O)O)ccc21 was run?
A: 170 µM

Q: O=C(O)c1ccc2c(c1)C1C=CCC1C(c1ccccc1C(F)(F)F)N2 (centres undefined) was tested. Which Ki did it give?
A: 50 µM

Q: How did the Ki turn out when Cn1c(=O)oc2cc(S(=O)(=O)N3CCC(C(=O)O)CC3)ccc21 was run?
A: > 1000 µM

Q: Which Ki does the source give for O=C(O)c1ccc(-n2nc(C(F)(F)F)c3c2CCCC3)cc1 here?
A: > 1000 µM

Q: O=C(O)Cc1ccc(C2C(=O)C3SC=CC3NC2=S)cc1 (centres undefined) was tested. Which Ki did it give?
A: 880 µM

Q: With O=C(O)c1ccc(C2Nc3c(F)cc(F)cc3C3C=CCC32)cc1 (centres undefined) as the molecule, how does the Ki read?
A: 910 µM

Q: O=C(O)c1ccc2c(c1)C1C=CCC1C(c1ccccc1)N2 (centres undefined) was tested. Which Ki did it give?
A: > 1000 µM

Q: With O=C(O)c1ccc2[nH]c3c(c2c1)CSCC3 as the molecule, how does the Ki read?
A: 240 µM
